From ChEMBL document CHEMBL3400080, “Design, synthesis, optimization and antiviral activity of a class of hybrid dengue virus E protein inhibitors” (Bioorg Med Chem Lett, 2015)

Experiments:
dengue virus type 2 [1] = test: Antiviral activity against DENV serotype 2 strain New Guinea C infected in african green monkey Vero-B cells assessed as inhibition of virus-induced cytopathic effect after 2 hrs by CPE-reduction assay; format: functional, organism-based
Procedure, shortened: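 Virus and compound mixed and pre-incubated together for 2 h at 37 °C before being added to cells. Co-addition without pre-incubation was also tested. Read-out was inhibition of virus-induced cytopathic effect (cell death). EC50 was taken from the dose-response.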

[2] = Cytotoxicity against DENV serotype 2 strain New Guinea C infected african green monkey Vero B cells by CPE-reduction assay; format: cell-based; settings: chlorocebus sabaeus
[3] = Selectivity index, CC50 for african green monkey Vero B cells to EC50 for DENV serotype 2 strain New Guinea C by CPE-reduction assay
dengue virus type 2 [4] = test: Antiviral activity against DENV serotype 2 strain New Guinea C infected in african green monkey Vero cells assessed as reduction in production and release of infectious progeny virions after 2 hrs by virus yield-reduction assay; format: functional, organism-based
Procedure, shortened: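 Dose-response validation in virus-infected, compound-treated cells. Read-out was the amount of dengue viral RNA produced, quantified as a virus yield reduction. EC50 was derived from this.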

[5] = Cytotoxicity against DENV serotype 2 strain New Guinea C infected african green monkey Vero B cells by virus yield-reduction assay; format: cell-based; settings: chlorocebus sabaeus
[6] = Selectivity index, CC50 for african green monkey Vero B cells to EC50 for DENV serotype 2 strain New Guinea C by virus yield-reduction assay; format: toxicity, cell-based; settings: read-out: Selectivity Index
Procedure, shortened: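 Selectivity index is CC50 divided by EC50. The EC50 comes from a dose-response measurement of the dengue virus RNA produced by virus-infected cells treated with compound (virus yield reduction).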

Yellow fever virus = test: Antiviral activity against Yellow fever virus; format: functional, organism-based
dengue virus type 2 [7] = test: Antiviral activity against DENV serotype 2 strain New Guinea C infected in BHK-21 cells assessed as inhibition of plaque formation after 2 hrs by plaque-reduction assay; format: functional, organism-based
Procedure, shortened: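 Dose-response effect on production of infectious dengue virus serotype 2 progeny, read as plaque formation. EC50 was derived from the plaque counts.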

SMILES | EC50 (dengue virus type 2 [1]) [µM] | CC50 [2] [µM] | Selectivity Index [3] | EC50 (dengue virus type 2 [4]) [µM] | CC50 [5] [µM] | selectivity ratio [6] | IC50 (Yellow fever virus) [µM] | inhibition (dengue virus type 2 [7]) | EC50 (dengue virus type 2 [7]; BHK-21, 2 h) [µM]
COc1ccc(C2=NN(c3nc(-c4ccc(Cl)cc4)cs3)C(c3ccc(O)c(OC)c3)C2)cc1 (stereo unspecified) | 0.79 | 2.4 | 3 | 7 | 54.6 | 8 |  |  | 
Nc1ccccc1SCc1csc(-c2ccc(Cl)cc2)n1 |  |  |  |  |  |  | 31 |  | 
C/C(=N\Nc1nc(-c2ccc(Cl)cc2)cs1)c1ccc(O)cc1 | 5.8 | 145 | 25 | 1.32 | 125 | 95 |  | Dose-dependent effect | 1.39
Oc1ccc(/C=N/Nc2nc(-c3ccc(-c4ccccc4)cc3)cs2)cc1 | 16.8 | > 135 | >8 | 5.29 | > 135 | > 25 |  |  | 
NC(=O)c1ncn([C@@H]2O[C@H](CO)[C@@H](O)[C@H]2O)n1 [RIBAVIRIN] |  |  |  | 47.9 | > 410 | > 9 |  |  | 
Oc1ccc(C2=NN(c3nc(-c4ccc(-c5ccccc5)cc4)cs3)C(c3ccccc3)C2)cc1 (stereo unspecified) | 13.2 | 79.2 | 6 | 8.44 | 86.8 | 10 |  |  | 
COc1ccc(/C(C)=N/Nc2nc(-c3ccc(-c4ccccc4)cc3)cs2)cc1 | 100 | 200 | 2 | 17.7 | 117 | 7 |  |  | 
COc1ccc(C2=NN(c3nc(-c4ccc(-c5ccccc5)cc4)cs3)C(c3ccc(O)cc3)C2)cc1 (stereo unspecified) | 24.8 | > 99 | >4 | 18.6 | 99.3 | 5 |  |  | 
COc1ccc(C2=NN(c3nc(-c4ccc(-c5ccccc5)cc4)cs3)C(c3ccc(O)c(OC)c3)C2)cc1 (stereo unspecified) | 8.4 | 16.8 | 2 | 3.79 | 25.6 | 7 |  |  | 
Cc1nc(-n2nc(-c3ccccc3)cc2-c2ccccc2)sc1C(=O)/C=C/c1ccc(Cl)c(Cl)c1 |  |  |  |  |  |  | 51 |  | 
C(=N\Nc1nc(-c2ccc(-c3ccccc3)cc2)cs1)/c1ccccc1 | 35.2 | > 141 | >4 | 128 | > 141 | > 1 |  |  | 
C/C(=N\Nc1nc(-c2ccc(-c3ccccc3)cc2)cs1)c1ccc([N+](=O)[O-])cc1 | 41 | 82 | 2 | 12.2 | 70.8 | 6 |  |  | 
